pEC50, pIC50: −log10 of the molar value.
Key:
[1] = Ratio of drug up take in liver to plasma of rat at 5 mg/kg, po measured at 6 hrs post dose; type: ADME, organism-based; design: dose 5 mg/kg, route oral
[2] = Cmax in rat at 5 mg/kg, po and 2 mg/kg, iv; type: ADME, organism-based; conditions: in vivo
Outline: (§1)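 Animals fasted overnight. Oral dose given as a suspension in 0.5% methylcellulose, 0.3% Tween-80 and 1% NMP. IV bolus of 2 mg/kg given in 70% PEG-400:30% water. N = 3 per dose and per route. Plasma kept on ice, spun at 4 °C and stored at about −20 °C. Calibration standards prepared in blank plasma, LOQ 7 ng/mL. Non-compartmental analysis.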

Cynomolgus monkey [3] = assay: Dose normalized volume of distribution at steady state in cynomolgous monkey at 10 mg/kg, po and 2 mg/kg, iv; type: ADME, organism-based, Macaca fascicularis; conditions: in vivo
Outline: (§2)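 Cynomolgus monkeys fasted overnight, then given 10 mg/kg orally as a suspension in 0.5% methylcellulose, 0.3% Tween-80 and 1% NMP. IV bolus of 2 mg/kg in 70% PEG-400:30% water. Oral values normalized to 5 mg/kg. Plasma analysed by non-compartmental methods.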

[4] = Dose normalized bioavailability in cynomolgous monkey at 10 mg/kg, po and 2 mg/kg, iv; type: ADME, organism-based, Macaca fascicularis; conditions: cynomolgus monkey, in vivo, read-out: F/dose; outline: as §2
[5] = Permeability coefficient, Kp for ratio of drug uptake in liver to plasma in rat; type: ADME
[6] = AUC in dog at 5 mg/kg, po and 2 mg/kg, iv; type: ADME, organism-based, Canis lupus familiaris; conditions: plasma; outline: as §1
Hepatitis C virus [7] = assay: Antiviral activity against Hepatitis C virus genotype 1a infected in human Huh cells assessed as inhibition of viral replication by RT-PCR-based replicon assay; type: functional, cell-based, Hepacivirus hominis; conditions: subtype 1a
Outline: (§3)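 HCV replicon EC50 determined in duplicate, using either a GT1b luciferase reporter read-out or RT-PCR quantification of replicon RNA.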

[8] = Bioavailability in rat at 5 mg/kg, po and 2 mg/kg, iv; type: ADME, organism-based; conditions: in vivo; outline: as §1
Hepatitis C virus [9] = assay: Antiviral activity against Hepatitis C virus genotype 1b infected in human Huh cells assessed as inhibition of viral replication by RT-PCR-based replicon assay; type: functional, cell-based, Hepacivirus hominis; outline: as §3
[10] = Clearance in cynomolgous monkey at 2 mg/kg, iv; type: ADME, organism-based, Macaca fascicularis; design: dose 2 mg/kg, route intravenous; conditions: cynomolgus monkey, in vivo; outline: as §1
Rattus norvegicus = assay: Dose normalized Cmax in rat at 10 mg/kg, po; type: ADME, organism-based; design: dose 10 mg/kg, route oral; conditions: in vivo
Outline: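 Rats dosed orally at 10 mg/kg as a suspension in 0.5% methylcellulose, 0.3% Tween-80 and 1% NMP. Plasma Cmax normalized to 5 mg/kg.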

[11] = Half life in dog at 5 mg/kg, po and 2 mg/kg, iv; type: ADME, organism-based, Canis lupus familiaris; conditions: in vivo; outline: as §1
[12] = Inhibition of Hepatitis C virus genotype 1b C-terminal truncated NS5B RNA dependent RNA polymerase delta21 expressed in Escherichia coli by scintillation proximity assay; design: species or system Hepatitis C virus subtype 1b
Outline: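 Biochemical polymerase inhibition using a C-terminally truncated GT1b NS5BΔ21 construct. Values are the mean of duplicate measurements (n ≥ 2).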

[13] = AUC in rat at 5 mg/kg, po and 2 mg/kg, iv; type: ADME, organism-based; conditions: plasma; outline: as §1
[14] = Cmax in dog at 5 mg/kg, po and 2 mg/kg, iv; type: ADME, organism-based, Canis lupus familiaris; conditions: in vivo; outline: as §1
[15] = Bioavailability in dog at 5 mg/kg, po and 2 mg/kg, iv; type: ADME, organism-based, Canis lupus familiaris; conditions: in vivo; outline: as §1
Cynomolgus monkey [16] = assay: Dose normalized half life in cynomolgous monkey at 10 mg/kg, po and 2 mg/kg, iv; type: ADME, organism-based, Macaca fascicularis; conditions: in vivo; outline: as §2
Hepatitis C virus [17] = assay: Antiviral activity against Hepatitis C virus genotype 1b infected in human Huh cells assessed as inhibition of viral replication by luciferase reporter assay; type: functional, cell-based, Hepacivirus hominis; outline: as §3
[18] = Half life in cynomolgous monkey liver microsomes at 2 uM; type: ADME, Macaca fascicularis; conditions: cynomolgus monkey
Outline: (§4)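 Stability in liver microsomes with 2 µM initial compound concentration; half-life recorded.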

Cynomolgus monkey [19] = assay: Dose normalized Cmax in cynomolgous monkey at 10 mg/kg, po and 2 mg/kg, iv; type: ADME, organism-based, Macaca fascicularis; conditions: in vivo; outline: as §2
Cynomolgus monkey [20] = assay: Dose normalized AUC in cynomolgous monkey at 10 mg/kg, po and 2 mg/kg, iv; type: ADME, organism-based, Macaca fascicularis; conditions: in vivo; outline: as §2
[21] = Half life in dog liver microsomes at 2 uM; type: ADME, Canis lupus familiaris; outline: as §4
[22] = Permeability from apical to basolateral side of human Caco2 cells; type: ADME, cell-based; conditions: Caco-2, read-out: permeability
Outline: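 Caco-2 permeability measured in the apical-to-basolateral direction, reported in cm/s.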

[23] = Half life in rat liver microsomes at 2 uM; type: ADME; outline: as §4
[24] = Ratio of drug up take in liver to plasma of rat at 4 mg/kg, po as cassette dosing measured at 2 hrs post dose; type: ADME, organism-based; design: dose 4 mg/kg, route oral
Outline: (§5)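 Cassette dosing: a mixture of 4 compounds, each at 4 mg/kg, given orally to 2 fasted rats in 0.5% methylcellulose, 0.3% Tween-80 and 1% NMP. Plasma sampled at 1 and 2 h. Liver/plasma ratio determined at 2 h.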

[25] = Half life in human liver microsomes at 2 uM; type: ADME; outline: as §4
[26] = Cytotoxicity against human HuH7 cells assessed as reduction in cell viability by MTT assay; type: cell-based; conditions: Huh-7 cells, read-out: TC50 (the source's name)
Outline: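 Cytotoxicity (TC50) measured by MTT read-out in the Huh-7 cell line.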

[27] = Plasma concentration in rat at 4 mg/kg, po as cassette dosing measured at 1 hr post dose; type: ADME, organism-based; design: dose 4 mg/kg, route oral; outline: as §5
[28] = Lipophilicity, log D of the compound at pH 7.4; type: physicochemical; conditions: buffer
[29] = Plasma concentration in rat at 4 mg/kg, po as cassette dosing measured at 2 hrs post dose; type: ADME, organism-based; design: dose 4 mg/kg, route oral; outline: as §5
[30] = Cmax in rat at 5 mg/kg, po; type: ADME, organism-based; design: dose 5 mg/kg, route oral; conditions: in vivo
Outline: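 Rats fasted overnight, then given a single compound orally at 5 mg/kg in 0.5% methylcellulose, 0.3% Tween-80 and 1% NMP. Plasma Cmax measured. Liver/plasma concentration ratio taken at 8 h for single-compound dosing.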

Row | pEC50 (Hepatitis C virus [7]) | pIC50 [12] | pEC50 (Hepatitis C virus [17]) | Papp A→B [22] | half-life at 2 µM [23] | half-life at 2 µM [25] | concentration at 1 h [27] | logD [28] | concentration at 2 h [29] | SMILES | CC50 [26] | further results
1 | 7.54 | 7.08 | 7.89 | – | – | – | – | – | – | CCOc1cc(NC(=O)C2(NC(=O)c3ccc4c(C5CCCC5)c(-c5ncc(Cl)cn5)n(C)c4c3)CCC2)ccc1/C=C/C(=O)O | – | Kp at 6 h [1]: 5.5; Cmax [2]: 3.2 µM; Vdss/dose (Cynomolgus monkey [3]): 0.6 L/kg; bioavailability [4]: 72%; Kp [5]: 5.5; AUC [6]: 38 µM·h; bioavailability [8]: 19%; pEC50 (Hepatitis C virus [9]): 7.96; clearance [10]: 0.216 L/h/kg; Cmax/dose (Rattus norvegicus): 3.2 µM; half-life [11]: 4.5 h; AUC [13]: 9.6 µM·h; Cmax [14]: 4.1 µM; bioavailability [15]: 29%; t1/2/dose (Cynomolgus monkey [16]): 3 h; half-life at 2 µM [18]: 1.6 h; Cmax/dose (Cynomolgus monkey [19]): 4.8 µM; AUC/dose (Cynomolgus monkey [20]): 26 µM·h; half-life at 2 µM [21]: 2.92 h
2 | – | 6.96 | 7.70 | 75 nm/s | 2.38 h | 4.58 h | 0.4 µM | 3.9 | 0.1 µM | CCOc1cc(NC(=O)C2(NC(=O)c3ccc4c(C5CCCC5)c(-c5ncc(Cl)cn5)n(C)c4c3)CCC2)cnc1/C=C/C(=O)O | > 10 µM | Kp at 2 h [24]: 5
3 | 7.05 | 7.20 | 7.40 | 43 nm/s | > 5 h | 3.98 h | 0.1 µM | – | 0.03 µM | CCOc1nc(NC(=O)C2(NC(=O)c3ccc4c(C5CCCC5)c(-c5ncc(Cl)cn5)n(C)c4c3)CCC2)ncc1/C=C/C(=O)O | > 10 µM | –
4 | – | 7.07 | 7.48 | 150 nm/s | 1.73 h | 2.42 h | – | 3 | – | CCOc1cc(NC(=O)C2(NC(=O)c3ccc4c(C5CCCC5)c(-c5ncc(Cl)cn5)n(C)c4c3)CCC2)ncc1/C=C/C(=O)O | > 10 µM | Cmax [30]: 1.8 µM

Reference: ChEMBL document CHEMBL3400098, “Aza follow-ups to BI 207524, a thumb pocket 1 HCV NS5B polymerase inhibitor. Part 1: Mitigating the genotoxic liability of an aniline metabolite” (Bioorg Med Chem Lett, 2015)
